In ChEMBL document CHEMBL1155837 (Bioorg Med Chem Lett, 2008):

Legend:
[1] = test system: Human alphaherpesvirus 2; test: Antiviral activity against acyclovir-sensitive HSV2 HG32 in african green monkey Vero cells assessed as inhibition of virus plaque formation; type: functional, organism-based; conditions: Human alphaherpesvirus 2, HG32, Vero
In short: (§1)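 Vero cells were grown to density in DMEM with 10% fetal bovine serum, L-glutamine, penicillin and streptomycin, then preincubated 30 min with drug and kept in drug throughout. They were infected with 100 pfu per well, adsorbed 45 min and overlaid with 1.2% Avicel in DMEM. After 3 days, plaques were stained with crystal violet and counted.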

[2] = test system: Human alphaherpesvirus 2; test: Antiviral activity against acyclovir-resistant HSV2 ACR in african green monkey Vero cells assessed as inhibition of virus plaque formation; type: functional, organism-based; conditions: Human alphaherpesvirus 2, ACR; in short: as §1
[3] = Cytotoxicity against HEL cells assessed as alteration of cell morphology; type: cell-based; conditions: human
In short: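 In HEL cells, the MCC is the minimal compound concentration producing a microscopically visible change in cell morphology.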

[4] = Cytotoxicity against HEL cells assessed as inhibition of cell proliferation; type: cell-based; conditions: human
[5] = test system: Human alphaherpesvirus 1; test: Antiviral activity against acyclovir-resistant and thymidine kinase deficient HSV1 KOS in HEL cells assessed as inhibition of virus induced cytopathicity within 48 hrs; type: functional, organism-based; conditions: Human alphaherpesvirus 1, KOS
In short: (§2)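 Confluent HEL fibroblast cultures were inoculated with 100 CCID50 of virus per well. After 1 h adsorption, residual virus was removed and cells were incubated with serial dilutions of compound.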

[6] = test system: Human alphaherpesvirus 3; test: Antiviral activity against TK+ VZV OKA infected HEL cells assessed as reduction in virus plaque formation after 5 days; type: functional, organism-based; conditions: Human alphaherpesvirus 3, OKA, 120 h
[7] = test system: Human alphaherpesvirus 3; test: Antiviral activity against TK+ VZV YS infected HEL cells assessed as reduction in virus plaque formation after 5 days; type: functional, organism-based; conditions: Human alphaherpesvirus 3, YS, 120 h
[8] = test system: Human alphaherpesvirus 3; test: Antiviral activity against thymidine kinase deficient VZV 07/1 infected HEL cells assessed as reduction in virus plaque formation after 5 days; type: functional, organism-based; conditions: Human alphaherpesvirus 3, 07/1, HEL, 120 h
[9] = test system: Human alphaherpesvirus 3; test: Antiviral activity against thymidine kinase deficient VZV YS/R infected HEL cells assessed as reduction in virus plaque formation after 5 days; type: functional, organism-based; conditions: Human alphaherpesvirus 3, YS/R, 120 h
[10] = test system: Human alphaherpesvirus 2; test: Antiviral activity against HSV2 G in HEL cells assessed as inhibition of virus induced cytopathicity within 48 hrs; type: functional, organism-based; conditions: Human alphaherpesvirus 2, strain G; in short: as §2
[11] = test system: Human alphaherpesvirus 1; test: Antiviral activity against HSV1 KOS in HEL cells assessed as inhibition of virus induced cytopathicity within 48 hrs; type: functional, organism-based; conditions: Human alphaherpesvirus 1, KOS; in short: as §2
[12] = test system: Human alphaherpesvirus 2; test: Antiviral activity against HSV2; type: functional, organism-based

| SMILES | EC50 [1] [µM] | EC50 [2] [µM] | MCC [3] [µM] | CC50 [4] [µM] | EC50 [5] [µM] | EC50 [6] [µM] | EC50 [7] [µM] | EC50 [8] [µM] | EC50 [9] [µM] | EC50 [10] [µM] | EC50 [11] [µM] | EC50 [12] [µM] |
| --- | --- | --- | --- | --- | --- | --- | --- | --- | --- | --- | --- | --- |
| Nc1nc2c(ncn2COCCO)c(=O)[nH]1 [ACYCLOVIR] | 6 | > 100 | > 250 | 1350 |  |  |  |  |  |  |  |  |
| COC(=O)[C@H](C)NP(=O)(OCCOCn1cnc2c(=O)[nH]c(N)nc21)Oc1cccc2ccccc12 (some centres not stated) | 40.4 | 15 | > 50 | > 100 | 80 | 7.6 | 10.9 | 22 | 6.1 |  |  |  |
| Nc1nc2c(ncn2COCCOP(=O)(N[C@@H](Cc2ccccc2)C(=O)OCc2ccccc2)Oc2ccccc2)c(=O)[nH]1 (some centres not stated) | 20.3 | 33.2 | > 50 | 86.9 | > 100 | 5.2 | 6.6 | 8.4 | 10 | 8 |  |  |
| C[C@H](NP(=O)(OCCOCn1cnc2c(=O)[nH]c(N)nc21)Oc1cccc2ccccc12)C(=O)OCc1ccccc1 (some centres not stated) | 9.8 | 14.5 | > 50 | 20 | 11 | 7.2 | 3.3 | 6.9 |  |  |  |  |
| C[C@H](NP(=O)(OCCOCn1cnc2c(=O)[nH]c(N)nc21)Oc1ccccc1)C(=O)OCc1ccccc1 (some centres not stated) | 20.3 | 15.5 | > 50 | > 100 |  | 0.72 | 1 | 1.8 | 0.59 | 1.4 | 0.9 |  |
| COC(=O)[C@H](C)NP(=O)(OCCOCn1cnc2c(=O)[nH]c(N)nc21)Oc1ccccc1 (some centres not stated) | 43.1 | 18.7 | > 100 | 162 | 80 | 19 | 20 | 24 | 16 | 15 |  | ≥ 100 |
